Source: ChEMBL document CHEMBL1147826, “Activity of B-nor analogues of neurosteroids on the GABA(A) receptor in primary neuronal cultures” (J Med Chem, 2006)
Activity calls are given as the source filed them. No cut-off for these calls is given here.

Experiments:
[1] = target: GABA-A receptor; anion channel (Rattus norvegicus) (UniProt O09028+P15431+P18506+P18508+P19969+P20236+P23574+P23576+P28471+P28473+P30191+P62813+P63079+P63138+Q91ZM7+Q9ES14); assay: Inhibition of [35S]TBPS binding to GABA-A receptor in Wistar rat brain membrane at 10 uM; format: cell membranes
Procedure, shortened: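 Whole-brain membranes from adult male Wistar rats in 20 mM KH2PO4/200 mM KCl, pH 7.4. Incubated 60 min at 37 °C with 2 nM [35S]TBPS, 1 µM GABA and steroid. Nonspecific binding defined with 200 µM picrotoxinin. Results expressed as % of DMSO controls.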

[2] = target: GABA-A receptor; anion channel; assay: (§1) Increase in [3H]flunitrazepam binding to GABA-A receptor in mouse embryo cortical neurons; format: protein-complex assay
Procedure, shortened: (§2)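 Intact mouse embryonic cortical neurons at 7-9 days in vitro, washed into HEPES buffer pH 7.3. Incubated 30 min at 25 °C with 1.3-2.0 nM [3H]flunitrazepam and steroid (1 nM-30 µM, DMSO <0.5% final). Nonspecific binding taken with 20 µM diazepam; 100 µM GABA as positive control. Data as % of control binding. EC50 from sigmoid fits of at least six concentrations in triplicate, 3-5 independent curves.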

[3] = target: T1, GABA-A receptor; anion channel (Mus musculus) (UniProt Q8BHJ7+P26048+Q8QZW7+P50571+Q9R0Y8+P22723+A2AMW3+P62812+Q9JLF1+P26049+P22933+Q9D6F4+P63080+P27681+P16305); assay: Effect on GABA-A-induced 36chloride ion influx in mouse embryo cortical neurons at 10 uM relative to basal value; format: functional
Procedure, shortened: (§3)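 Primary cortical neurons from 16-day mouse embryos, cultured 7-9 days with 5 µM fluorodeoxyuridine/20 µM uridine to block glia. 45 min preincubation in Earle's salt solution pH 7.4 at 36.8 °C, then 10 min at room temperature. 7 s uptake of 36Cl (0.2-0.7 µCi/mL) with or without 5 µM GABA plus steroid. Basal uptake measured without GABA or steroid. Lysate counted by scintillation.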

[4] = target: T1, GABA-A receptor; anion channel (Mus musculus); assay: Effect on 36chloride ion influx in mouse embryo cortical neurons in absence of GABA-A at 10 uM relative to basal value; format: functional; procedure, shortened: as §3
Cortical neurone [5] = assay: Loss of viability of cortical neuron at 100 uM after 24 hrs; format: functional, cell-based; settings: Mus musculus
Procedure, shortened: (§4)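 Mouse embryonic cortical neuron cultures exposed to steroid at 10 µM for 72 h, or 100 µM for 24 or 72 h. MTT (250 µg/mL in HEPES buffer) for 15 min at 37 °C, formazan dissolved in 5% SDS and read at 560 nm. Expressed as % of untreated controls. Two independent experiments in triplicate.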

Cortical neurone [6] = assay: Loss of viability of cortical neuron at 10 uM after 72 hrs; format: functional, cell-based; settings: Mus musculus; procedure, shortened: as §4
[7] = target: T1, GABA-A receptor; anion channel (Mus musculus); assay: as §1; format: protein-complex assay; procedure, shortened: as §2
Cortical neurone [8] = assay: Loss of viability of cortical neuron at 100 uM after 72 hrs; format: functional, cell-based; settings: Mus musculus; procedure, shortened: as §4

Compound: CC(=O)[C@H]1CC[C@H]2[C@@H]3C[C@H]4C[C@H](O)CC[C@]4(C)[C@H]3CC[C@]12C
- inhibition [1]: 33%
- Log EC50 [2]: -6.61
- Activity [3]: 199%
- Activity [4]: 1.7%
- Activity (Cortical neurone [5]): inactive
- Activity (Cortical neurone [6]): inactive

Compound: CC(=O)[C@H]1CC[C@H]2[C@@H]3CC(=O)[C@H]4C[C@H](O)CC[C@]4(C)[C@H]3CC[C@]12C
- Activity [7]: inactive
- Activity [3]: 100%

Compound: CC(=O)[C@H]1CC[C@H]2[C@@H]3C[C@@H]4C[C@H](O)CC[C@]4(C)[C@H]3CC[C@]12C
- Log EC50 [2]: -6.03
- Activity [3]: 172%
- Activity [4]: 1.7%
- Activity (Cortical neurone [5]): inactive
- Activity (Cortical neurone [6]): inactive

Compound: CC(=O)[C@H]1CC[C@H]2[C@@H]3CC=C4C[C@H](O)CC[C@]4(C)[C@H]3CC[C@]12C
- Activity [3]: 131%

Compound: CC(=O)[C@H]1CC[C@H]2[C@@H]3[C@@H]4O[C@@]45C[C@H](O)CC[C@]5(C)[C@H]3CC[C@]12C
- Activity [7]: inactive
- Activity [3]: 103%

Compound: CC(=O)[C@H]1CC[C@H]2[C@@H]3C(=O)N[C@H]4C[C@H](O)CC[C@]4(C)[C@H]3CC[C@]12C
- Activity [7]: inactive
- Activity [3]: 81%

Compound: CC(=O)[C@H]1CC[C@H]2[C@@H]3CN[C@H]4C[C@H](O)CC[C@]4(C)[C@H]3CC[C@]12C
- Activity [7]: inactive
- Activity [3]: 86%

Compound: CC(=O)[C@H]1CC[C@H]2[C@@H]3CC[C@@H]4C[C@H](O)CC[C@]4(C)[C@H]3CC[C@]12C [ELTANOLONE]
- Log EC50 [2]: -5.93
- Activity [3]: 162%

Compound: CC(=O)[C@H]1CC[C@H]2[C@@H]3C(=O)[C@H]4C[C@H](O)CC[C@]4(C)[C@H]3CC[C@]12C
- Activity [7]: inactive
- Activity [3]: 82%

Compound: CC(=O)[C@H]1CC[C@H]2[C@@H]3C(=O)C[C@H]4C[C@H](O)CC[C@]4(C)[C@H]3CC[C@]12C
- Activity [7]: inactive
- Activity [3]: 90%

Compound: CC(=O)[C@H]1CC[C@H]2[C@@H]3[C@H]4O[C@]45C[C@H](O)CC[C@]5(C)[C@H]3CC[C@]12C
- Activity [7]: inactive
- Activity [3]: 104%

Compound: CC(=O)[C@H]1CC[C@H]2[C@@H]3CC[C@H]4C[C@H](O)CC[C@]4(C)[C@H]3CC[C@]12C [BREXANOLONE]
- Activity (Cortical neurone [8]): Active
- Log EC50 [2]: -6.06
- Activity [3]: 164%
- Activity (Cortical neurone [5]): inactive
- Activity (Cortical neurone [6]): inactive

Compound: CC(=O)[C@H]1CC[C@H]2[C@H]3C(=C4CC[C@@H](O)C[C@@]4(C)[C@H]3O)CC[C@]12C
- Activity [7]: inactive
- Activity [3]: 76%

Compound: CC(=O)[C@H]1CC[C@H]2[C@@H]3[C@H]4O[C@]45C[C@@H](O)CC[C@]5(C)[C@H]3CC[C@]12C
- Activity [7]: inactive
- Activity [3]: 99%
